# A selection: hits, their analogues and other compounds. The true share with any hit is near 2.5%.
# NR2E3 ag-1 – NR2E3 (human) agonism | GST-NR2E3/biotin-RetCOR TR-FRET, 1536-well | inhibition of corepressor binding, % at 4.78 µM | hit rate 0.12% among 320,000 | AID 2300;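 active = percent inhibition above the cutoff of mean plus 3 SD of all tested compounds, set per screening campaign, cut at about 20% in these data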
# Target sequence (Q9Y5X4 whole entry, looked up): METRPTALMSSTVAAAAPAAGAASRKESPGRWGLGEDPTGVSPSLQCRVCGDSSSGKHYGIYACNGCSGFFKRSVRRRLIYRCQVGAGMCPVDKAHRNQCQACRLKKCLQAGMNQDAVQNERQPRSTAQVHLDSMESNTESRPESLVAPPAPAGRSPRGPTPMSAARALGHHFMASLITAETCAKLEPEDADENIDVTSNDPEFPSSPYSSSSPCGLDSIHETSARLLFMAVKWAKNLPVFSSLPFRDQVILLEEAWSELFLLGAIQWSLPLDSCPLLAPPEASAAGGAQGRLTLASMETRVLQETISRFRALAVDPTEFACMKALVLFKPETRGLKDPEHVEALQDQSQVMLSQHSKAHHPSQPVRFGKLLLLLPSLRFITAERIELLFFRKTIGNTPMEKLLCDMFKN
#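 Material: NR2E3–RetCOR corepressor complex | Quantity: 1.35 nM GST-tagged NR2E3 final | Schedule: 5 h at 4 °C | Replication: Singlicate compound wells | Reagent: RetCOR corepressor, biotinylated, 7 nM | Controls: Biotin wells as high control, 0.6% DMSO wells as low control | Signal: TR-FRET, Eu(K)-anti-GST donor, streptavidin-D2 acceptor, ex 340, em 617/671 nm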
# MsrA act – bovine methionine sulfoxide reductase A activation | purified bovine MsrA, absorbance read-out | activation, % at 10.6 µM | hit rate 0.3% among 360,000 | AID 602163; in the data active = activation above about 7.5%
# MsrA inhibitor – inhibits bovine methionine sulfoxide reductase A. purified bovine MsrA, absorbance read-out. inhibition, % at 15.5 µM. hit rate 0.75% among 360,000. AID 651718; in the data active = inhibition above about 4.5%
# GalR3 antag – human GalR3 antagonism; O60755; HEK293 GalR3-CNG cAMP membrane potential fluorescence; galR3 body fused to GalR1 C-terminus; AID 651719; hit rate 0.44% among 360,000; inhibition, % at 3 µM;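 active = inhibition above the screen-wide average plus 3 SD, cut at about 13% in these data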;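 note: forskolin and galanin both at EC90 stimulate the cells; cAMP rise reported by CNG channel membrane potential dye signal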
# NadD inh – inhibitors of Staphylococcus aureus NadD; inhibition, % at 20 µM; hit rate 0.78% among 360,000; purified NadD enzyme, colorimetric absorbance read-out; AID 602399; in the data active = inhibition above about 26%
# NR2E3 ag-2 – agonists of human NR2E3 nuclear receptor; CHO-S Gal4-NCOR/VP16-NR2E3 two-hybrid, luciferase; inhibition of corepressor binding, % at 3.98 µM; hit rate 0.35% among 360,000; AID 602229;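 active = inhibition above the mean of all tested compounds plus 3 SD, cut at about 70% in these data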;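 note: higher means lower luciferase signal from less NR2E3 corepressor binding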
# NadD conf – NadD (S. aureus) inhibition, single concentration confirmation; purified S. aureus NadD, colorimetric enzyme assay; inhibition, % at 20 µM; shares compounds with NadD inh; hit rate 13% among 2,000; in the data active = inhibition mostly above about 42%, no sharp cut-off; inactive = mostly below about 42%
# Numbers stand for hits; - = inactive; . = no result shown.
SMILES,NR2E3 ag-1,MsrA act,MsrA inhibitor,GalR3 antag,NadD inh,NR2E3 ag-2,NadD conf
N=C(N)Sc1nc(N2CCCCC2)nc(N2CCCCC2)n1,-,-,-,-,-,-,.
CCc1nnc(NC(=O)CSc2nnc(-c3ccc(O)cc3)n2C)s1,-,-,-,-,-,-,.
COc1ccccc1N1C(=O)[C@@H]2[C@H](C1=O)[C@H](C(=O)c1ccc(OC(C)=O)cc1)N1N=CC=C[C@@H]21,-,.,-,-,.,.,.
CC(C)OC(=O)c1cc(Cl)c(=O)n(Cc2ccc(Cl)cc2Cl)c1,-,-,-,-,-,-,.
CCCc1nc(Nc2nc3ccccc3o2)nc(C)c1C(=O)OCC,-,-,-,-,-,-,.
Cc1ccc(-c2nc(NC(=O)CSc3cc(C)c4ccccc4n3)ns2)cc1,-,-,-,-,30.5,-,-
COc1ccc(OCC(=O)N(Cc2cccs2)C2CCS(=O)(=O)C2)cc1 (stereo unspecified),-,-,-,-,-,-,.
O=C(Cc1ccccc1)Nc1ccc(N2CCCC2)cc1,-,-,-,-,40.8,-,-
CN(C)/C=C(\C=N\OCc1ccc(Cl)cc1Cl)C(=O)Nc1ccc(Cl)c(Cl)c1,-,-,-,-,28.8,-,-
COc1ccc(NC(=O)c2cc(S(=O)(=O)N3CCCCC3)ccc2N2CCCCC2)cn1,-,-,-,-,-,-,.
COc1cc(/C=C2/N=C(c3ccccc3)OC2=O)c(F)cc1OCc1ccccc1,-,-,-,-,38.8,-,-
N=C1S/C(=C\c2cccc3ccccc23)C(=O)N1c1ccc(F)cc1,-,-,-,-,33.3,-,-
CN(C)S(=O)(=O)c1cc(NC(=O)CN2CCc3ccccc32)ccc1Cl,-,-,-,-,39,-,-
N#C/C(=C\c1cccs1)C(=O)N1CCOCC1,-,-,-,-,-,-,.
O=C(c1ccc(OC2CCN(Cc3ccccc3O)CC2)cc1)N1CCCCC1,-,-,-,-,-,-,.
CC1(C)Cc2c(C#N)c(N3CCN(C(=O)c4ccccc4)CC3)nc(-c3ccco3)c2CS1,-,-,-,-,43,-,-
Oc1nc(Nc2ccc(Cl)cc2Cl)sc1/C=C1\C=Nc2ccccc21,-,-,-,-,42,-,-
Cc1[nH][nH]c(=O)c1C(c1c(C)[nH][nH]c1=O)c1cn(Cc2cccc3ccccc23)c2ccccc12,-,-,-,-,46,-,67
Cc1ccc(NC(=O)NCc2c(C)nn(C)c2C)cc1Cl,-,-,-,-,-,-,.
Cc1ccc(NS(=O)(=O)c2cc([N+](=O)[O-])ccc2NNC(=S)Nc2cc(C)ccc2C)c(C)c1,-,-,-,-,46.5,-,-
Cc1n[nH]c(=S)n(/N=C/c2cccs2)c1=O,-,-,-,-,-,-,.
COc1ccccc1/C=C1/SC(=O)N(CCC(=O)Nc2ccc(S(=O)(=O)Nc3nccs3)cc2)C1=O,-,-,-,-,56.3,-,-
OC(CNCCC1C=Nc2ccccc21)Cn1c2ccc(Cl)cc2c2cc(Cl)ccc21 (stereo unspecified),-,-,-,-,34.0,-,-
N#CC1=C(S)N(c2ccccc2)C(c2ccc(-c3cccc(Cl)c3)o2)NC1=O (stereo unspecified),-,-,-,-,41.7,-,-
O=C1NC(=O)c2c(Br)c(Br)c(Br)c(Br)c21,.,-,-,-,30.4,-,-
SMILES,NR2E3 ag-1,MsrA act,MsrA inhibitor,GalR3 antag,NadD inh,NR2E3 ag-2,NadD conf
CCc1cccc(CC)c1NC(=O)C1SC(=Nc2ccccc2C)C(c2nc3ccccc3s2)=C1N (stereo unspecified),-,-,-,-,32,-,-
O=C(CSc1nnc(Cc2csc(Nc3cccc(Cl)c3)n2)o1)N1CCc2ccccc21,-,-,-,-,56.8,-,-
CC(C)C[C@H]1CN([C@@H](Cc2ccccc2)CN2CCC[C@H]2CN2C(=O)C(=O)NC[C@@H]2Cc2ccc(O)cc2)C(=O)C(=O)N1CC1CCCCCC1,.,-,-,-,36.4,-,-
N#CC1=C(N)Oc2cc(N)ccc2C1c1ccccc1F (stereo unspecified),-,-,-,-,-,-,.
Cc1ccc(N2CCN(C(=S)Nc3ccccc3C)CC2)cc1,-,-,-,-,-,-,.
COc1ccc(-c2nn(-c3ccccc3)cc2C(=O)N/N=C/c2ccc([N+](=O)[O-])o2)cc1,-,-,-,-,30.7,-,-
O=C(c1ccco1)N1N=C(c2ccco2)CC1c1ccc(Cl)cc1Cl (stereo unspecified),-,-,-,-,30.5,-,-
COC(=O)c1sc(N)c(C(=O)OC)c1Cn1ncc(Cl)c(Cl)c1=O,-,-,-,-,-,-,.
COc1ccc(CCNS(=O)(=O)c2ccc(N3CCCC3=O)cc2)cc1,-,-,-,-,-,-,.
Cn1c(/C(C#N)=C(\O)c2cc(Cl)sc2Cl)nc2ccccc21,-,-,-,-,-,-,.
Cc1ccc2nc3c(cc(S(=O)(=O)c4ccccc4)c(=N)n3Cc3ccco3)c(=O)n2c1,-,-,-,-,30.6,-,-
O=S(=O)(NCCN1CCOCC1)c1ccc2ccccc2c1,.,-,-,-,-,-,.
O=C(Nc1ccc(-c2csc(Nc3cccc(C(F)(F)F)c3)n2)cc1)c1cc([N+](=O)[O-])cc(C(F)(F)F)c1,-,-,-,-,32.8,-,-
O=C(c1ccc(F)cc1)C1CCN(Cc2cn[nH]c2-c2ccc(F)cc2)CC1,-,-,-,-,-,-,.
CCOC(=O)N1CCC2(CC1)C(C#N)=C(N)Oc1n[nH]c(C)c12,-,-,-,-,-,-,.
CC(=O)c1ccc(NC(=O)Nc2ccc(NS(=O)(=O)c3ccc(C)cc3)cc2)cc1,-,-,-,-,-,-,.
O=C(Nc1ccc(S(=O)(=O)Nc2nccs2)cc1)c1ccc(N2C(=O)c3ccccc3C2=O)cc1,-,-,-,-,61.6,-,-
COc1cccc(Nc2nc(-c3sc(NC(=O)c4ccco4)nc3C)cs2)c1,-,-,-,-,30,-,42
O=C(CCSc1nc(-c2ccco2)cc(C(F)(F)F)n1)N1CCCc2ccccc21,-,-,-,-,-,-,.
Nc1cc(=O)[nH]c(SCC(=O)N2CCN(S(=O)(=O)c3ccc4ccccc4c3)CC2)n1,-,-,-,-,-,-,.
